Compound activity as filed in PubChem.
KCNQ1 act = potentiates or activates the human KCNQ1 potassium channel; CHO-K1 KCNQ1, thallium flux FluxOR fluorescence; hits give high values; B-score at 10 µM; AID 2648; 310,000 compounds, 0.35% hits;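 active means fluorescence ratio B-score, a plate-corrected score, at least three library SD, with initial intensity B-score within 5 SD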
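assay system = KCNQ1-transfected CHO-K1 cells | medium = assay buffer with matched DMSO | probe or stimulus = depolarizing K+/Tl+ stimulus, K2SO4 and Tl2SO4 each 12.5 mM in 5x stock | dosing = single dose | incubation = dye 90 min, compound 20 min, room temperature | detection = kinetic FluxOR fluorescence, 10 s baseline plus 110 s post-stimulus | evaluation = ratio B score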
KCNK9 inh = inhibitors of human KCNK9 two-pore domain potassium channel. Q9NPC2. B-score at 10 µM. HEK293 KCNK9, FluxOR thallium flux fluorescence; hits give low values. AID 488922. 310,000 compounds, 1.2% hits;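 active means ratio B-score over 3 SD below the library mean, with starting fluorescence within 5 SD of its mean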;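 further: negative B-score means less thallium flux so channel inhibition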
Target sequence (Q9NPC2 whole entry, looked up, the tested form may be a part): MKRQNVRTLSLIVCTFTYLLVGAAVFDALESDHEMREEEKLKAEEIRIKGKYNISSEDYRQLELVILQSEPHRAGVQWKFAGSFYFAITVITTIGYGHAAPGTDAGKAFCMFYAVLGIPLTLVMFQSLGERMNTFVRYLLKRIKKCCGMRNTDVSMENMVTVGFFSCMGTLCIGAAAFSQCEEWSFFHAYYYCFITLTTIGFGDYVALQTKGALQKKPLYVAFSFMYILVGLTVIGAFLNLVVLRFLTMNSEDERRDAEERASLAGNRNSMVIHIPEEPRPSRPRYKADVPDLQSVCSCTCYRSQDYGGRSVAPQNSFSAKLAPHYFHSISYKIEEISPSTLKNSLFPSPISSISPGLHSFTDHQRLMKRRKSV
KCNK3 block = human KCNK3 channel inhibition, primary screen; O14649; CHO-KCNK3 thallium flux, FluxOR fluorescence; hits give low values; AID 602410; 340,000 compounds, 0.84% hits; B-score at 10 µM;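 active means B-score under library mean minus 4 SD, starting fluorescence ratio at most library mean plus 5 SD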;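 further: more negative B-score means stronger inhibition of thallium flux through KCNK3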
hERG rescue = hERG (human) protection from proarrhythmic block; Q12809; CHO-hERG, FluxOR thallium flux, dofetilide IC70 present; activation (rescue from dofetilide block), less the hit threshold, % at 10 µM; 310,000 compounds, 0.51% hits; AID 1511;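 active means activation above the mean of controls blocked by dofetilide plus 5 SD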;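 further: thallium influx through hERG after potassium depolarization seen as dye fluorescence rise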
PHOSPHO1 block = PHOSPHO1 (human) inhibition | Q8TCT1 | recombinant PHOSPHO1, absorbance phosphatase assay | inhibition, % at 13.3 µM | 290,000 compounds, 1.1% hits; in the data active means inhibition above about 60%
Target sequence (Q8TCT1 whole entry, looked up): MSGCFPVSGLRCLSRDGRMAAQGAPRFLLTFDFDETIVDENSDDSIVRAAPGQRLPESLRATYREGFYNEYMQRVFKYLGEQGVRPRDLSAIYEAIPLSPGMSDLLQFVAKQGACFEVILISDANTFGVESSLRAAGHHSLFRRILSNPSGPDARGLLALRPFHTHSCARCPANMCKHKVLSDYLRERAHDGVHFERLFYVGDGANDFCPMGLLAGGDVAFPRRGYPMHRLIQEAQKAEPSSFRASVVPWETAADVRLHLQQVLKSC
KCNQ1 block = inhibitors of human KCNQ1 potassium channel; P51787; CHO-K1 KCNQ1, FluxOR thallium flux fluorescence; hits give high values; B-score at 10 µM; 310,000 compounds, 1.3% hits; AID 2642;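 active means compounds whose thallium flux B-score, printed positive for inhibition, exceeds three library SD while starting fluorescence stays within three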;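 further: channel opened by potassium depolarization with thallium stimulus after 20 min compound exposure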
KCNK9 inh conf = confirmation of human KCNK9 potassium channel inhibitors; shares compounds with KCNK9 inh; AID 492992; inhibition, % at 10 µM; HEK293 KCNK9 cells, FluxOR thallium flux fluorescence; 4,900 compounds, 43% hits;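 active means thallium signal inhibited by more than 5 SD of the compound-free buffer control wells, on both duplicate plates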;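 further: 0% = assay buffer control wells without compound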
Kir21 sel = tests whether KCNK9 modulators also affect mouse Kir2.1; shares compounds with KCNK9 inh; Kir2.1 cells, FluxOR thallium flux fluorescence; inhibition, % at 10 µM; 4,900 compounds, 4% hits; AID 492993;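 active means thallium signal drop more than 5 SD beyond the mean of the no-compound control wells, seen in both duplicate plates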;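 further: signal is fluorescence rise after thallium addition divided by baseline fluorescence; plate controls were assay buffer only for no effect and full block by chlorpromazine control for full effect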
HEK293 Tl ctr = second counter-screen for KCNK9 modulators: effect in non-induced cells; shares compounds with KCNK9 inh; non-induced KCNK9-HEK293, FluxOR thallium flux; inhibition, % at 10 µM; 4,900 compounds, 40% hits; AID 492997;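 active means thallium signal drop beyond 5 SD of the untreated control mean, on both duplicate plates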;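 further: plate controls were buffer only IC0 wells for no effect and SID17386958 at its maximal inhibitory level for full effect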
KCNK3 inh conf = confirmation of human KCNK3 two-pore domain potassium channel inhibitors; shares compounds with KCNK3 block; CHO-KCNK3 thallium flux, FluxOR fluorescence; 0% buffer, 100% carvedilol maximal block; ratio percent of control, % at 10 µM; 2,400 compounds, 99% hits;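 active means ratio percent of control, averaged over triplicates, above buffer control mean plus 5 SD, cut at about 64% in these data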;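 further: ratio is the fluorescence rise from min to max over baseline after thallium stimulus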
KCNK3 noninduced = counter-screen for KCNK3 inhibitors: effect in non-induced cells; shares compounds with KCNK3 block; non-induced KCNK3 parental cells, FluxOR thallium flux; hits give low values; thallium flux ratio (lower = more inhibition) at 10 µM; 2,400 compounds, 40% hits;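 active means thallium flux ratio, averaged over three wells, more than 5 SD below the buffer control mean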;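 further: host cells are CHO cells without KCNK3 induction; ratio is peak minus trough fluorescence over baseline then normalized to buffer controls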
* hit, by the source's call; i = inactive; nt = no result given. An excerpt weighted towards active compounds, which were near 4% of everything screened.

SMILES	KCNQ1 act	KCNK9 inh	KCNK3 block	hERG rescue	PHOSPHO1 block	KCNQ1 block	KCNK9 inh conf	Kir21 sel	HEK293 Tl ctr	KCNK3 inh conf	KCNK3 noninduced
CCCCn1c(N)c(N(CC(C)C)C(=O)c2ccc(OC)c(S(=O)(=O)N3CCOCC3)c2)c(=O)[nH]c1=O	nt	nt	i	nt	nt	nt	nt	nt	nt	nt	nt
Cc1nn(S(=O)(=O)c2cccs2)c(C)c1Sc1ccc([N+](=O)[O-])cc1	i	-11.1*	-11.9*	-13.2	-2.9	i	54.5%*	i	27.5%*	119.7*	0.156*
Cc1cc2nc(-c3cccc(NC(=O)c4ccc(Br)o4)c3)oc2cc1C	i	-9.83*	-9.51*	-9.1	2.6	i	37.5%*	i	i	121.0*	0.143*
CC(C)CCNC(=O)c1onc(CSc2ccc(F)c(F)c2)c1C(=O)NCCC(C)C	i	i	i	-5.1	17.7	i	i	i	i	nt	nt
COc1cccc(C(=O)Nc2cccc(-c3nnc(-c4ccccc4)o3)c2)c1	i	-8.43*	-10.2*	-16.0	nt	i	46.5%*	i	30.0%*	103.0*	0.154*
O=C(Nc1cccc(-c2cc3ccccc3oc2=O)c1)c1ccc(Br)o1	i	-8.67*	-10.7*	-10.6	29.1	i	33.5%*	i	i	121.3*	0.15*
COc1ccc(CSc2nc(C)cc(C)c2S(C)(=O)=O)cc1	i	-10.9*	-10.7*	-4.0	36.7	i	39.5%*	i	34.0%*	111.3*	i
C=CCN1C(=O)c2ccccc2NC1c1ccc(Br)s1 (configuration not stated)	i	-9.19*	i	-12.8	31.9	i	37.5%*	i	30.0%*	107.0*	i
CC(=O)Nc1cccc(C(=O)Nc2ccccc2N2CCOCC2)c1	i	i	i	-11.9	-2.1	i	nt	nt	nt	nt	nt
CCN(CC)S(=O)(=O)c1cccc(-c2nnc(SCCOc3ccccc3C)o2)c1	i	i	i	-14.9	13.2	i	i	i	i	nt	nt
CC(C)NC(=O)Nc1cccc2c1O[C@H](CN(C)S(=O)(=O)c1ccccc1)[C@@H](C)CN([C@H](C)CO)C2=O	nt	nt	i	nt	nt	nt	nt	nt	nt	nt	nt
Oc1c(Br)cc(Br)cc1/C=N/c1nccs1	nt	nt	i	nt	nt	nt	nt	nt	nt	nt	nt
c1coc(CN(Cc2ccco2)c2ncnc3c2oc2ccccc23)c1	i	-18.3*	-12.1*	-9.1	3.4	i	70.5%*	i	i	138.7*	0.142*
COc1ccc2nc(N3C(=O)C(O)=C(C(=O)c4ccco4)C3c3ccc(C)o3)sc2c1 (configuration not stated)	nt	nt	i	nt	nt	nt	nt	nt	nt	nt	nt
O=S(=O)(c1ccc(Cl)s1)N1CCN(Cc2ccccc2)CC1	i	i	i	-7.2	20.9	i	i	i	i	nt	nt
O=C(O)c1cnn(-c2nc(-c3ccc(Cl)c(Cl)c3)cs2)c1C(F)(F)F	i	i	i	-3.5	nt	i	i	i	i	nt	nt
COC(=O)c1ccc(CSc2nc(-c3ccco3)cc(C(F)(F)F)n2)o1	i	-10.6*	i	-9.4	-6.1	i	38.5%*	i	45.0%*	115.3*	0.148*
CCC(C)(C)n1nnnc1CN(Cc1ccc(Cl)cc1)Cc1ccco1	i	-11.1*	i	-16.3	-3.4	i	54.0%*	i	39.5%*	126.0*	0.156*
Cc1c(C)n(C(=O)CN2CCN(c3ccccc3)CC2)c2ccccc12	i	i	-10*	-10.3	3.9	i	i	i	i	83.0*	i
C=CCNc1nc(-c2cc3ccccc3o2)cs1	i	i	i	-3.8	-4.5	i	nt	nt	nt	nt	nt
CCn1c(C(=O)N2CCC(C(=O)NCCCSC3CCCCC3)CC2)cc2sccc21	i	i	-9.26*	-20.7	10.8	i	i	i	i	92.3*	i
Cn1c(Cc2ccccc2)nnc1SCC(=O)Nc1ccccc1N1CCOCC1	i	i	i	-7.0	17.6	i	nt	nt	nt	nt	nt
Cc1ccc(C(=O)NCC(=O)NCCc2ccc(S(N)(=O)=O)cc2)s1	i	i	i	-4.4	15.2	i	nt	nt	nt	nt	nt
Cn1ncc(C#N)c1/N=C/N(Cc1ccccc1)Cc1ccccc1	i	-15.4*	-8.86*	-10.5	-2.4	i	36.0%*	i	29.0%*	113.7*	0.156*
COc1nc(N2CCCCCC2)nc(N2CCCCCC2)n1	i	-10.9*	i	-12.4	24.7	i	i	i	53.5%*	99.0*	i
SMILES	KCNQ1 act	KCNK9 inh	KCNK3 block	hERG rescue	PHOSPHO1 block	KCNQ1 block	KCNK9 inh conf	Kir21 sel	HEK293 Tl ctr	KCNK3 inh conf	KCNK3 noninduced
Cc1cc(C)cc(NC(=O)C(OC(=O)C2=COCCO2)c2ccccc2)c1 (configuration not stated)	i	i	i	-9.7	-32.1	i	nt	nt	nt	nt	nt
CCOC(=O)C1CCN(C(c2cccnc2)c2c(NC(=O)c3ccco3)sc(C)c2C)CC1 (configuration not stated)	i	-18.6*	-10.7*	-17.4	20.8	i	66.5%*	i	40.0%*	136.3*	0.114*
CC(C)(C)C(=O)O/N=C1\CCS(=O)(=O)c2sccc21	i	i	i	-3.6	-21.6	i	nt	nt	nt	nt	nt
c1ccc(OCCOc2ncnc3ccccc23)cc1	i	i	i	-11.4	-30.5	i	nt	nt	nt	nt	nt
CCC(=O)Nc1ccc(C(=O)CSc2nnc(-c3ccc(O)cc3)n2CC2CCCO2)cc1OC (configuration not stated)	i	i	i	-8.6	30.5	i	nt	nt	nt	nt	nt
COc1cc(CN(C)CC2CCCN(CCc3ccccc3F)C2)cc(Cl)c1OC (configuration not stated)	i	i	i	-3.6	24.1	i	i	i	i	nt	nt
O=C(Nc1ccc(Br)cc1)/C(=C/c1cccc([N+](=O)[O-])c1)NC(=O)C1CCCCC1	i	-9.65*	-9.44*	-2.3	2.1	i	50.0%*	i	34.5%*	107.3*	0.148*
CCC(C(=O)O)N1C(=O)/C(=C/C(C)=C/c2ccccc2)SC1=S (configuration not stated)	i	i	i	-13.2	14.6	i	i	i	i	nt	nt
